Publication PMC9668306 (Science Advances, 2022)
“Also recorded” adds a separate entry of the source.

How the values were obtained:
[1] = Plasma stability, human plasma; type: in vitro ADME; conditions: % remaining at 60 minutes, 37°C
[2] = target: T1, recombinant CES1 enzyme (Homo sapiens, UniProt P23141); assay: Recombinant CES1 enzyme stability; type: in vitro ADME; conditions: 20 μM, enzyme 10 μg/ml, up to 3 hours
T1 sequence (P23141 18-567): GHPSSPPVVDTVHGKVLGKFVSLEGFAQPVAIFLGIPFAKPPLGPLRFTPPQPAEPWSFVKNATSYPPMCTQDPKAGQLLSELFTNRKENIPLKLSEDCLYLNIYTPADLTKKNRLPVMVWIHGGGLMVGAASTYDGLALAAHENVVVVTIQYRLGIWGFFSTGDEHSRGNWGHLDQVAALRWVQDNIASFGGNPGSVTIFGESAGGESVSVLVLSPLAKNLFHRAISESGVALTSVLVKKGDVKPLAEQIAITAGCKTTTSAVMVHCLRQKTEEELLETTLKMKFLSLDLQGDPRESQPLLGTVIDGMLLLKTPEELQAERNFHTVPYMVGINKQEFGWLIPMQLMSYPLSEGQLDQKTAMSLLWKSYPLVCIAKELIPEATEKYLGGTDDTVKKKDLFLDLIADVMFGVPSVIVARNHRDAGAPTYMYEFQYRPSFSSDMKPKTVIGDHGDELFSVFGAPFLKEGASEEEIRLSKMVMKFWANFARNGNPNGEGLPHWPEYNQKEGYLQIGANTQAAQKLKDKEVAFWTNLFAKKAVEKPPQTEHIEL

[3] = Tolerability, intravenous cohort; type: in vivo, C57BL/6/CES1-/- mice
How it was run: (§1)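 EL4 cells (0.3 × 10^6) were given s.c. in the right flank. At a mean tumour volume of about 400 mm3, mice were randomised (n = 8) to vehicle, parent drug 1 mg/kg or test compound 1 mg/kg DON equivalent, i.v., 5 days/week for 2 weeks. Tumour volume (calipers, […]), body weight and mortality were tracked; euthanasia followed IACUC tumour-volume or weight-loss guidelines.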

[4] = DRP-104 stability in EL4 tumor homogenate with protease/esterase inhibitors; type: in vitro ADME, mouse; conditions: no inhibitor, time 1 h
[5] = tested on: MC38 tumors; assay: Anti-PD-1 combination study, MC38 tumors; type: in vivo, C57BL/6/CES1-/- mice; conditions: MC38 tumor-bearing mice, same regimens
How it was run: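 Mice (4 male, 3 female per group, n = 7) got 5 × 10^5 MC38 cells s.c. in the right flank and were randomised at about 400 mm3 (about day 10). Arms: vehicle; anti-PD-1 100 μg i.p. on days 10, 12, 14 and 16; test compound 0.8 mg/kg s.c., 5 days/week for 4 weeks; combination. Endpoint: tumour >4000 mm3, ulceration, necrosis or functional deficit.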

[6] = tested on: FGAR; assay: Tumor target engagement: tumor FGAR; type: in vivo, C57BL/6/CES1-/- mice; conditions: EL4 tumor, 1 hour after s.c. dose (DRP-104 2.6 mg/kg, DON 0.3 mg/kg)
[7] = Tolerability, subcutaneous dosing cohort; type: in vivo, C57BL/6/CES1-/- mice; conditions: 0.1, 0.3 and 1 mg/kg DON eq. subcutaneously
How it was run: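 EL4 tumour-bearing CES1−/− mice (0.3 × 10^6 cells s.c., right flank) received test compound at 0.1, 0.3 or 1 mg/kg DON equivalent s.c., 5 days/week. Tumour volume and body weight were recorded during dosing, with GI histology assessed alongside.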

[8] = GI histopathology and scoring; type: in vivo, C57BL/6/CES1-/- mice; conditions: for GI histology (in words): 1 mg/kg DON eq. IV, end of treatment
[9] = Intestinal S9 fraction stability and DON release; type: in vitro ADME; conditions: human
How it was run: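 Test compound at 10 μM was incubated with intestinal S9 fraction (final protein 1 mg/ml) at 37°C on an orbital shaker for 1 h, in triplicate. Reactions were quenched with three volumes of acetonitrile containing internal standard.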

[10] = Metabolite identification; type: in vitro ADME, mouse; conditions: 60-min incubation
[11] = tested on: MC38 tumors; assay: CD8 depletion study, MC38 tumors; type: in vivo, C57BL/6/CES1-/- mice; conditions: MC38, CD8+ T cell-depleting antibodies versus isotype
How it was run: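 MC38-bearing CES1−/− mice received anti-mouse CD8β (clone 53-5.8) or rat IgG1 isotype (clone HRPN), 5 mg/kg, the day before implantation, the day after and weekly thereafter; depletion was checked by flow cytometry. Test compound was given at 0.3 mg/kg DON equivalent s.c., 5 days/week, and individual tumour growth was followed.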

[12] = tested on: EL4 tumors; assay: Antitumor efficacy, subcutaneous dosing cohort, EL4 tumors; type: in vivo, C57BL/6/CES1-/- mice; conditions: 0.1, 0.3 and 1 mg/kg DON eq. subcutaneously, 5 days per week
How it was run: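 EL4 mouse lymphoma cells (0.3 × 10^6) were injected s.c. into the right flank of male and female C57BL/6/CES1−/− mice aged 6–8 weeks (25–30 g). Test compound was given s.c. at 0.1, 0.3 or 1 mg/kg DON equivalent, 5 days/week. Tumor length and width were measured by caliper, with volume = […]. Body weight and GI histology were tracked in parallel.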

[13] = tested on: P493B lymphoma cells; assay: P493B lymphoma cell viability assay; type: cell-based; conditions: 72 h
[14] = Body weight in MC38 anti-PD-1 combination study; type: in vivo, C57BL/6/CES1-/- mice; conditions: MC38 tumor-bearing mice, throughout the experiment
[15] = tested on: EL4 tumors; assay: 13C5-glutamine flux analysis in EL4 tumors; type: in vivo, CES1-/- mice; conditions: 0.3 mg/kg DON eq. s.c., vehicle 19.99%
[16] = target: T2, GLS-1 (Mus musculus, UniProt D3Z7P3); assay: Tumor target engagement: tumor GLS-1 activity; type: in vivo, C57BL/6/CES1-/- mice; conditions: EL4 tumor, 1 hour after s.c. dose
T2 sequence (D3Z7P3 55-674): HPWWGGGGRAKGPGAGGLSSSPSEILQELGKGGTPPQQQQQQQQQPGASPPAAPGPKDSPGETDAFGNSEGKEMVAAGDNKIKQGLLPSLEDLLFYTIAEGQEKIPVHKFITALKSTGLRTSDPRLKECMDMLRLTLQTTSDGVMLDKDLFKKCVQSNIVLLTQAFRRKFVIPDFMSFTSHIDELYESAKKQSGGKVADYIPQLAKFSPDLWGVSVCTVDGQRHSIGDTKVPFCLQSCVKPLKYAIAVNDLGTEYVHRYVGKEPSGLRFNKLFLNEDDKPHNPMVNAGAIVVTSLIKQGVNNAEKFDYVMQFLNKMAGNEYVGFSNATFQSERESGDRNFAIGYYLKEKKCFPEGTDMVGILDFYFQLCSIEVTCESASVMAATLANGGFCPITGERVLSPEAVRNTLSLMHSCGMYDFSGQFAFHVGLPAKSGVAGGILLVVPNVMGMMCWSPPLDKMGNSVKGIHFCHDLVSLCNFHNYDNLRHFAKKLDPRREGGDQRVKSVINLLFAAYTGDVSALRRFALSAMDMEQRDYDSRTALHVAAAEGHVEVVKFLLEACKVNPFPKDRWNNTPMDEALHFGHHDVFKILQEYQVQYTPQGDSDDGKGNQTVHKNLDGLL
How it was run: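 Test compound was dosed s.c. to EL4 tumor-bearing CES1−/− mice, and tumors were harvested 1 h post-dose. Tumor GLS-1 activity was quantified with a radiolabel-based enzymatic assay.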

[17] = PK of DRP-104, DON and M1 in EL4 tumor-bearing mice; type: in vivo, C57BL/6/CES1-/- mice; conditions: for intact DRP-104 concentration: BLQ = below the limit of quantitation
[18] = Plasma stability, WT mouse plasma; type: in vitro ADME, WT C57BL/6 mouse; conditions: C57BL/6, mouse
[19] = tested on: EL4 tumors; assay: Antitumor efficacy, intravenous cohort, EL4 tumors; type: in vivo, C57BL/6/CES1-/- mice; conditions: 1 mg/kg DON eq. intravenously, 5 days per week for 2 weeks
How it was run: as §1

[20] = target: T3, glutaminase enzyme (GLS-1) (Homo sapiens, UniProt O94925); assay: GLS-1 inhibition, [3H]-glutamine radiolabel enzymatic assay; type: biochemical
T3 sequence (O94925 55-669): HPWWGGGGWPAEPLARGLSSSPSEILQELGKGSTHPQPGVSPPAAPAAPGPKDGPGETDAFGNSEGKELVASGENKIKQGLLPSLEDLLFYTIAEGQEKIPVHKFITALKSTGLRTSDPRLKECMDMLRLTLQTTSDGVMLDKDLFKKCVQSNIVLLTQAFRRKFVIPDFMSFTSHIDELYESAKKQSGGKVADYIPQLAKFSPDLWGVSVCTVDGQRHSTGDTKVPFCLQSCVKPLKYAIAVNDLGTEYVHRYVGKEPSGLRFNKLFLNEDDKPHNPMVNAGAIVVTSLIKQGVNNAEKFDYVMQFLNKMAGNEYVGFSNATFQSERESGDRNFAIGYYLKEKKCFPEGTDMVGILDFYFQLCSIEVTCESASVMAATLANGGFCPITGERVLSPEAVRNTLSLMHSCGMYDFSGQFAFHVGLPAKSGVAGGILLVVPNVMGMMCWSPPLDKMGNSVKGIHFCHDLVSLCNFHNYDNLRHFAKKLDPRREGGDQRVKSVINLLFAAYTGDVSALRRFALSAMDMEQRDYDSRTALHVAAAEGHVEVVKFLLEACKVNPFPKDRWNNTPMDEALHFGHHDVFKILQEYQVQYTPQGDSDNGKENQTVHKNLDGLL

[21] = GI tissue homogenate stability and DON release; type: in vitro ADME, C57BL/6/CES1-/- mouse; conditions: C57BL/6/CES1-/-, mouse, GI tissue (jejunum) homogenate, pH 7.4
[22] = cited from earlier work
[23] = 31 of 47 patients who received 2 weeks or more of DON therapy; cited from earlier work
[24] = Complete blood count; type: in vivo, C57BL/6/CES1-/- mice; conditions: Avg of 3 animals, 1 mg/kg (eq.) iv, normal range 1.06-56.08
How it was run: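 In the EL4 i.v. cohort (vehicle, parent drug or test compound at 1 mg/kg DON equivalent, 5 days/week for 2 weeks), mice remaining at the end of treatment were sacrificed and blood was collected for a complete blood count.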

## CC(=O)N[C@@H](Cc1c[nH]c2ccccc12)C(=O)N[C@@H](CCC(=O)C=[N+]=[N-])C(=O)OC(C)C [DRP-104, isopropyl(S)-2-((S)-2-acetamido-3-(1H-indol-3-yl)-propanamido)-6-diazo-5-oxo-hexanoate]
[1]
  remaining at 1 h, 20 μM: > 90%
[2]
  metabolism by recombinant CES1 (in words): CES1 was capable of metabolizing DRP-104 to M1 metabolite
[3]; 1 mg/kg DON eq. intravenously
  deaths (in words): no deaths were observed
[3]; 1 mg/kg DON eq. intravenously, 5 days per week for 2 weeks
  body weight (in words): maintained their body weight
[4]
  % DRP-104 remaining: 0%
[5]
  survival (in words): enhanced survival compared to vehicle
[6]
  tumor FGAR increase versus vehicle: > 80 fold
[7]
  overt toxicity (in words): No overt signs of toxicity
[8]
  GI histology (in words): improvement in all these parameters
[8]; 1 mg/kg DON eq. subcutaneously
  GI morphology (in words): mild lymphocytic infiltration
[8]; 0.1 and 0.3 mg/kg DON eq. subcutaneously
  GI morphology (in words): normal
[9]
  remaining at 1 h, 10 μM: 0%
[10]; GI tissue homogenate
  metabolites found (MET-ID): only the M1 metabolite
[10]; tumor homogenate
  metabolites found (MET-ID): both DON and M1 metabolite
[11]
  dependence of efficacy on CD8+ T cells (in words): completely dependent
[12]
  tumor growth (in words): dose-dependent inhibition of tumor growth; also recorded: complete tumor regression at the higher two doses
[13]
  EC50: 10 ± 1.9 µM
[14]
  effect on body weight (in words): no substantial effect on body weight
[15]
  M+5 isotopologue share of the total glutamate pool: 14.66%
[16]
  tumor GLS-1 activity versus vehicle (in words): significant inhibition of tumor GLS-1 activity
[17]; GI tissue
  intact DRP-104 concentration: no DRP-104 was observed
[17]; plasma, after DRP-104 2.6 mg/kg s.c., 2.6 mg/kg
  AUC0-t: 0.65 nmol hour/ml or nmol hour/g
[17]; tumor
  intact DRP-104 concentration: no DRP-104 was observed
[18]
  remaining at 1 h, 20 μM: 0%
[19]
  tumor response (in words): complete regression of the tumor
[20]; intact compound
  inhibition of GLS-1 (in words): inactive
[21]
  remaining at 1 h, 20 μM: 0%

## CCCCCOC(=O)Nc1nc(=O)n([C@@H]2O[C@H](C)[C@@H](O)[C@H]2O)cc1F [capecitabine]
[22]
  average 5-fluorouracil concentration in tumor versus adjacent healthy tissue: 3.2 fold

## COc1ccc(/C=C\c2cc(OC)c(OC)c(OC)c2)cc1OP(=O)(O)O [CA4P, combretastatin A4 phosphate]
[22]
  tumor versus plasma delivery (in words): two- to threefold

## [N-]=[N+]=CC(=O)CC[C@H](N)C(=O)O [DON, 6-Diazo-5-oxo-L-norleucine, reference compound]
[23]
  patients with stable disease or regression: 66%
[3]; 1 mg/kg intravenously, 5 days per week for 2 weeks
  body weight reduction: 20 to 30%
[3]; 1 mg/kg intravenously, 5 days/week for 2 weeks
  mice that required euthanasia based on IACUC weight loss guidelines: 63%
[24]
  WBC: 0.93 ± 0.18 K/uL
[6]
  tumor FGAR increase versus vehicle: > 80 fold
[8]
  GI histology (in words): severe GI toxicity
[13]
  EC50: 4 ± 0.6 µM
[16]
  tumor GLS-1 activity versus vehicle (in words): significant inhibition of tumor GLS-1 activity
[19]
  tumor response (in words): complete regression of the tumor
[20]
  IC50: 10 ± 0.3 µM
